According to ChEMBL document CHEMBL1821637, “Selective cytotoxicity of oxysterols through structural modulation on rings A and B. Synthesis, in vitro evaluation, and SAR” (J Med Chem, 2011):

Columns and labels:
HT-29 [1] = test: Cytotoxicity against human HT-29 cells assessed as cell viability after 48 hrs by alamar blue assay; type: functional, cell-based; details: for IC50: HT-29, 48 h
Procedure, shortened: (§1)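 Alamar Blue viability assay on the human cell line named (origins given: HT-29 colorectal adenocarcinoma, HepG2 hepatocellular carcinoma, LAMA-84 myeloid leukemia, A549 lung adenocarcinoma, PC3 prostate metastasis, MCF-7 breast adenocarcinoma, ARPE-19 retinal pigment epithelium, BJ skin fibroblast). Exposure was 48 h. Sterol stocks were made in DMSO. IC50 is the concentration inhibiting 50% of cellular growth, given as the mean of at least three separate experiments.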

[2] = Cytotoxicity against human ARPE19 cells assessed as cell viability after 48 hrs by alamar blue assay; type: cell-based, ARPE-19; details: for IC50: Homo sapiens, ARPE-19, 48 h; for Activity: human, arpe-19, 48 h; procedure, shortened: as §1
HT-29 [3] = test: Cytotoxicity against human HT-29 cells assessed as inhibition of cell growth after 96 hrs by alamar blue assay; type: functional, cell-based; details: HT-29, 96 h
Procedure, shortened: (§2)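 HT-29 and ARPE-19 cells exposed for 96 h. ARPE-19 seeded at 5 10^3 cells/well for this period. Sterol stocks in DMSO. Viability by Alamar Blue. IC50 is the concentration inhibiting 50% of cellular growth, mean of at least three separate experiments.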

[4] = Cytotoxicity against human ARPE19 cells assessed as inhibition of cell growth after 96 hrs by alamar blue assay; type: cell-based; details: ARPE-19, 96 h; procedure, shortened: as §2
HT-29 [5] = test: Selectivity index, ratio of IC50 for human ARPE19 cells to IC50 for human HT-29 cells; type: functional
LAMA-84 = test: Cytotoxicity against human LAMA-84 cells assessed as cell viability after 48 hrs by alamar blue assay; type: functional, cell-based; details: for IC50: LAMA-84, 48 h; procedure, shortened: as §1
MCF7 = test: Cytotoxicity against human MCF7 cells assessed as cell viability after 48 hrs by alamar blue assay; type: functional, cell-based; details: for IC50: MCF7, 48 h; procedure, shortened: as §1
SH-SY5Y = test: Cytotoxicity against human SH-SY5Y cells assessed as cell viability after 48 hrs by alamar blue assay; type: functional, cell-based
Procedure, shortened: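 SH-SY5Y cells grown in DMEM/F12 (1:1) with L-glutamine, 10% heat-inactivated FBS, 100 units/mL penicillin and 0.1 mg/mL streptomycin, pH 7.4. Seeded at 5 10^3 cells/well and exposed to the sterols (DMSO stocks) for 48 h. Alamar Blue read-out. IC50 is the concentration inhibiting 50% of growth, mean of at least three separate experiments.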

HepG2 = test: Cytotoxicity against human HepG2 cells assessed as cell viability after 48 hrs by alamar blue assay; type: functional, cell-based; details: for IC50: HepG2, 48 h; procedure, shortened: as §1
A549 = test: Cytotoxicity against human A549 cells assessed as cell viability after 48 hrs by alamar blue assay; type: functional, cell-based; details: for IC50: A549, 48 h
Procedure, shortened: as §1, with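 “DMSO.” for “DMSO. IC50 is the concentration inhibiting 50% of cellular growth, given as the mean of at least three separate experiments.”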

PC-3 = test: Cytotoxicity against human PC3 cells assessed as cell viability after 48 hrs by alamar blue assay; type: functional, cell-based; details: for IC50: PC-3, 48 h; procedure, shortened: as §1
BJ = test: Cytotoxicity against human BJ cells assessed as cell viability after 48 hrs by alamar blue assay; type: cell-based; details: for IC50: Homo sapiens, BJ; for Activity: human, bj; procedure, shortened: as §1

Structure (SMILES): CC(=O)O[C@H]1CC[C@]2(C)[C@H]3CC[C@]4(C)[C@@H]([C@H](C)CCCC(C)C)CC[C@H]4[C@@H]3CC[C@@]2(O)[C@H]1O
- IC50 (HT-29 [1]): 18.6 µM
- IC50 [2]: 32.5 µM
- IC50 (HT-29 [3]): 17.7 µM
- IC50 [4]: 21.8 µM
- Ratio IC50 (HT-29 [5]): 1.75

Structure (SMILES): CC(C)CCC[C@@H](C)[C@H]1CC[C@H]2[C@@H]3[C@@H](O)[C@@H](O)[C@@]4(O)C[C@@H](O)CC[C@]4(C)[C@H]3CC[C@]12C
- inhibition (HT-29 [1]): Dose-dependent effect
- IC50 (HT-29 [1]): 13.9 µM
- inhibition (LAMA-84): Dose-dependent effect
- IC50 (LAMA-84): 5.1 µM
- inhibition (MCF7): Dose-dependent effect
- IC50 (MCF7): 13.1 µM
- IC50 (SH-SY5Y): 20.2 µM
- inhibition (SH-SY5Y): Dose-dependent effect
- inhibition (HepG2): Dose-dependent effect
- IC50 (HepG2): 13.8 µM
- inhibition (A549): Dose-dependent effect
- IC50 (A549): 17.3 µM
- inhibition (PC-3): Dose-dependent effect
- IC50 (PC-3): 17.4 µM
- IC50 [2]: 21.4 µM
- Activity [2]: Non-toxic
- IC50 (BJ): 19.3 µM
- Activity (BJ): Non-toxic
- Ratio IC50 (HT-29 [5]): 1.54

Structure (SMILES): CC(C)CCC[C@@H](C)[C@H]1CC[C@H]2[C@@H]3C/C(=N\O)[C@@]4(O)C[C@@H](O)CC[C@]4(C)[C@H]3CC[C@]12C
- IC50 (HT-29 [1]): 11.9 µM
- IC50 (SH-SY5Y): 16.8 µM
- IC50 (HepG2): 13.2 µM
- IC50 (A549): 15 µM
- IC50 (PC-3): 15 µM
- IC50 [2]: 23.7 µM
- IC50 (BJ): 17.1 µM
- Ratio IC50 (HT-29 [5]): 1.99

Structure (SMILES): CC(=O)O[C@H]1CC[C@]2(C)[C@H]3CC[C@]4(C)[C@@H]([C@H](C)CCCC(C)C)CC[C@H]4[C@@H]3[C@@H](OC(C)=O)[C@@H](O)[C@@]2(O)C1
- IC50 (HT-29 [1]): 20.1 µM
- IC50 [2]: 29 µM
- IC50 (HT-29 [3]): 16.6 µM
- IC50 [4]: 19.5 µM
- Ratio IC50 (HT-29 [5]): 1.44

Structure (SMILES): CC(=O)O[C@H]1[C@@H](O)CC[C@]2(C)[C@H]3CC[C@]4(C)[C@@H]([C@H](C)CCCC(C)C)CC[C@H]4[C@@H]3CC[C@@]12O
- IC50 (HT-29 [1]): 15.2 µM
- IC50 [2]: 37.4 µM
- IC50 (HT-29 [3]): 18.7 µM
- IC50 [4]: 22.3 µM
- Ratio IC50 (HT-29 [5]): 2.46

Structure (SMILES): CC(=O)O[C@H]1CC[C@]2(C)[C@H]3CC[C@]4(C)[C@@H]([C@H](C)CCCC(C)C)CC[C@H]4[C@@H]3C[C@@H](OC(C)=O)[C@@]2(O)C1
- IC50 (HT-29 [1]): 43.1 µM
- IC50 [2]: 64.1 µM
- IC50 (HT-29 [3]): 25.3 µM
- IC50 [4]: 35.4 µM
- Ratio IC50 (HT-29 [5]): 1.49

Structure (SMILES): CC(=O)O[C@H]1CC[C@@]2(C)C(=C[C@H](O)[C@H]3[C@@H]4CC[C@H]([C@H](C)CCCC(C)C)[C@@]4(C)CC[C@@H]32)C1
- IC50 [2]: 46.5 µM
- IC50 (HT-29 [3]): 12.4 µM
- IC50 [4]: 23.6 µM
- Ratio IC50 (HT-29 [5]): 1.58

Structure (SMILES): CC(=O)N[C@@H]1C[C@H]2[C@@H]3CC[C@H]([C@H](C)CCCC(C)C)[C@@]3(C)CC[C@@H]2[C@@]2(C)CC[C@H](O)C[C@]12O
- IC50 (HT-29 [1]): 14.5 µM
- IC50 (HepG2): 11.6 µM
- IC50 (A549): 14.5 µM
- IC50 (PC-3): 19.2 µM
- IC50 [2]: 19 µM
- Ratio IC50 (HT-29 [5]): 1.31

Structure (SMILES): CC(=O)O[C@@H]1[C@H]2[C@@H]3CC[C@H]([C@H](C)CCCC(C)C)[C@@]3(C)CC[C@@H]2[C@@]2(C)CC[C@H](O)C[C@]2(O)[C@@H]1OC(C)=O
- inhibition (HT-29 [1]): Dose-dependent effect
- IC50 (HT-29 [1]): 13.1 µM
- inhibition (LAMA-84): Dose-dependent effect
- IC50 (LAMA-84): 6.4 µM
- inhibition (MCF7): Dose-dependent effect
- IC50 (MCF7): 13.2 µM
- IC50 (SH-SY5Y): 13.8 µM
- inhibition (SH-SY5Y): Dose-dependent effect
- inhibition (HepG2): Dose-dependent effect
- IC50 (HepG2): 11.7 µM
- inhibition (A549): Dose-dependent effect
- IC50 (A549): 13.9 µM
- inhibition (PC-3): Dose-dependent effect
- IC50 (PC-3): 10.3 µM
- IC50 [2]: 11.2 µM
- Activity [2]: Toxic
- IC50 (BJ): 10.2 µM
- Activity (BJ): Toxic
- IC50 (HT-29 [3]): 14.9 µM
- Ratio IC50 (HT-29 [5]): 0.85

Structure (SMILES): CO[C@@H]1C[C@H]2[C@@H]3CC[C@H]([C@H](C)CCCC(C)C)[C@@]3(C)CC[C@@H]2[C@@]2(C)CC[C@H](O)C[C@]12O
- IC50 (HT-29 [1]): 10 µM
- IC50 (LAMA-84): 4.3 µM
- IC50 (HepG2): 13.3 µM
- IC50 (PC-3): 17.4 µM
- IC50 [2]: 25.8 µM
- IC50 (BJ): 17.4 µM
- Ratio IC50 (HT-29 [5]): 2.58

Structure (SMILES): CC(C)CCC[C@@H](C)[C@H]1CC[C@H]2[C@@H]3CC[C@@]4(O)[C@@H](O)[C@@H](O)CC[C@]4(C)[C@H]3CC[C@]12C
- IC50 (HT-29 [1]): 34 µM
- IC50 (HepG2): 34.4 µM
- IC50 (A549): 31.8 µM
- IC50 (PC-3): 35.1 µM

Structure (SMILES): CC(=O)O[C@@H]1C[C@H]2[C@@H]3CC[C@H]([C@H](C)CCCC(C)C)[C@@]3(C)CC[C@@H]2[C@@]2(C)CC[C@H](O)C[C@]12O
- IC50 (HT-29 [1]): 6.8 µM
- IC50 (LAMA-84): 3.9 µM
- IC50 (MCF7): 11 µM
- IC50 (SH-SY5Y): 12.2 µM
- IC50 (HepG2): 11.9 µM
- IC50 (A549): 13.3 µM
- IC50 (PC-3): 13.2 µM
- IC50 [2]: 17.9 µM
- IC50 (BJ): 13.4 µM
- IC50 (HT-29 [3]): 6.6 µM
- Ratio IC50 (HT-29 [5]): 2.58

Structure (SMILES): CC(=O)O[C@H]1CC[C@]2(C)[C@H]3CC[C@]4(C)[C@@H]([C@H](C)CCCC(C)C)CC[C@H]4[C@@H]3[C@@H](O)[C@@H](O)[C@@]2(O)C1
- IC50 (HT-29 [1]): 18.8 µM
- IC50 [2]: 30.5 µM
- IC50 (HT-29 [3]): 14.7 µM
- IC50 [4]: 23.8 µM
- Ratio IC50 (HT-29 [5]): 1.62

Structure (SMILES): CC(C)CCC[C@@H](C)[C@H]1CC[C@H]2[C@@H]3C[C@@H](O)[C@@]4(O)[C@@H](O)[C@@H](O)CC[C@]4(C)[C@H]3CC[C@]12C
- inhibition (HT-29 [1]): Dose-dependent effect
- IC50 (HT-29 [1]): 9.1 µM
- inhibition (LAMA-84): Dose-dependent effect
- IC50 (LAMA-84): 5.1 µM
- inhibition (MCF7): Dose-dependent effect
- IC50 (MCF7): 14.5 µM
- IC50 (SH-SY5Y): 14.5 µM
- inhibition (SH-SY5Y): Dose-dependent effect
- inhibition (HepG2): Dose-dependent effect
- IC50 (HepG2): 12.7 µM
- inhibition (A549): Dose-dependent effect
- inhibition (PC-3): Dose-dependent effect
- IC50 (PC-3): 17.1 µM
- IC50 [2]: 20.4 µM
- Activity [2]: Non-toxic
- IC50 (BJ): 17.8 µM
- Activity (BJ): Non-toxic
- Ratio IC50 (HT-29 [5]): 2.24

Structure (SMILES): CC(=O)O[C@H]1CC[C@]2(C)[C@H]3CC[C@]4(C)[C@@H]([C@H](C)CCCC(C)C)CC[C@H]4[C@@H]3C[C@@H](O)[C@@]2(O)C1
- IC50 [2]: > 60 µM
- IC50 [4]: 53 µM
- Ratio IC50 (HT-29 [5]): >3.09
